This note sets out measurements from article PMC10731006 (Heliyon, 2023).

The test system of data set [1] is non-small cell lung cancer (A549) cells. In words: MTT cytotoxicity assay, A549. The settings on record: for SI A549 (selectivity index): IC50 in HDF / IC50 in A549, 96 h; for IC50: read-out: IC50 A549. The data set is classed as cell-based, human. The essentials: (§1)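 Cells were grown in RPMI 1640 with 10% FCS, 2 mM L-glutamine and 1% penicillin-streptomycin at 37 °C under 5% CO2. They were seeded at 1 × 10^4 cells/ml, left overnight to adhere, and exposed 96 h to test compound diluted in medium (six final levels, 1–600), with DMSO-matched and cisplatin controls. MTT at 5 mg/ml was added for 4 h, formazan dissolved in DMSO, and A540 read, in triplicate. IC50 was fitted from the data. SI = IC50 in HDF / IC50 in this line.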
Background: Tetrazolium assays rely on reduction of a dye to a coloured formazan, in cell work by metabolically active cells.

The test system of data set [2] is breast cancer (MCF7) cells. Put plainly: MTT cytotoxicity assay, MCF7. The class given is cell-based, human. The settings on record: for SI MCF-7 (selectivity index): IC50 in HDF / IC50 in MCF-7, 96 h; for IC50: read-out: IC50 MCF-7. In outline:
as §1

For data set [3], the system named is HDF, U87, MCF-7 and A549 cells. In words: Morphological analysis. The class given is cell-based, human. The settings on record: 96 h, treatment at the respective IC50 for each cell line. The essentials:
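HDF, U87, MCF-7 and A549 cells were seeded at 1 × 10^4 cells/ml in flat-bottom plates and adhered overnight. They were then treated 96 h with test compound serially diluted in medium (final 1–600 μM/ml). Controls were untreated and DMSO-matched wells, plus cisplatin at 1–100 μM/mL. Cells were fixed in ice-cold methanol for 30 min at 4 °C, stained with hematoxylin, and viewed by inverted light microscopy.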

Data set [4] deals with glioblastoma (U-87 MG) cells. In words: MTT cytotoxicity assay, U-87 MG. The data set is classed as cell-based, human. The settings on record: for SI U87 (selectivity index): IC50 in HDF / IC50 in U87, 96 h; for IC50: read-out: IC50 U87. In outline:
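U-87 MG cells were cultured in DMEM with 10% FCS, 2 mM L-glutamine and 1% penicillin-streptomycin at 37 °C, 5% CO2. Seeding was 1 × 10^4 cells/ml; after overnight adherence, test compound diluted in medium (six final levels, 1–600) was applied for 96 h alongside DMSO-matched and cisplatin controls. Read-out: MTT 5 mg/ml for 4 h, DMSO solubilisation, A540, in triplicate, IC50 fitted. SI = IC50 in HDF / IC50 in U87.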

Data set [5] has as its system human dermal fibroblast (HDF, human dermal cell line). In words: MTT cytotoxicity assay, normal cells. The class given is cell-based. Conditions: read-out: IC50 HDF. In outline:
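Human dermal fibroblasts were maintained in DMEM with 10% FCS, 2 mM L-glutamine and 1% penicillin-streptomycin (37 °C, 5% CO2). They were seeded at 1 × 10^4 cells/ml, allowed to adhere overnight, then treated 96 h with serially diluted test compound (six final levels, 1–600) beside DMSO-matched vehicle and cisplatin controls. Then MTT 5 mg/ml was added for 4 h, formazan taken up in DMSO, and absorbance read at 540 nm, in triplicate. IC50 was fitted.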

The test system of data set [6] is Pseudomonas aeruginosa (ATCC 13048). In words: Agar diffusion test, P. aeruginosa. The class given is cell-based. The settings on record: ATCC13048, read-out: Zone of inhibition PA. On the technique in general: In agar diffusion tests the substance spreads into inoculated agar from a disc or well.
The subject of data set [7] is cancer cell lines (U87, MCF-7 and A549) compared to normal cells (HDF). Put plainly: MTT cytotoxicity, cancer cell lines compared to normal cells. The settings on record: 96 h treatment. The data set is classed as cell-based, human. The essentials:
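A549 and MCF7 grown in RPMI 1640, HDF and U87 in DMEM, each with 10% FCS, 2 mM L-glutamine, 1% pen-strep, 37 °C, 5% CO2. Cells at 1 × 10^4 cells/ml were adhered overnight, then exposed 96 h to test compound (final 1–600 […] in medium). Controls were blank, untreated, DMSO-matched and cisplatin (1–100 μM/mL). MTT 5 mg/ml for 4 h; DMSO-solubilised formazan read at 540 nm, triplicate. IC50 from curve fitting; selectivity index = HDF IC50 / cancer-line IC50.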

The test system of data set [8] is Escherichia coli (ATCC 25922). In words: Micro-broth dilution assay. The class given is cell-based. Conditions: ATCC25922, read-out: MIC EC. On the technique in general: Dilution methods test growth across graded concentrations, often in twofold steps.
Data set [9] is described as follows: ABTS radical scavenging assay.
In data set [10] the test system is Gram-positive and Gram-negative bacterial test strains. Put plainly: Antibacterial activity, whole panel of test strains. Conditions: agar diffusion. The class given is cell-based. The essentials: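 Disc diffusion followed CLSI (2012). Test compound at 10, 50 and 100 μg/disc was loaded on 6-mm blank filter discs laid on Mueller Hinton agar seeded at 10^6 cells/ml. Strains were S. aureus ATCC 10145, B. cereus ATCC 11778, B. subtilis ATCC 6633, P. aeruginosa ATCC 13048 and E. coli ATCC 25922. Inhibition zones were recorded.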

The test system of data set [11] is Staphylococcus aureus (ATCC 10145). Put plainly: Agar diffusion test, S. aureus. The class given is cell-based. The settings on record: ATCC10145, read-out: Zone of inhibition SA.
For data set [12], the system named is Pseudomonas aeruginosa (ATCC 13048). In words: Micro-broth dilution assay. The class given is cell-based. The settings on record: ATCC13048, read-out: MIC PA.
Data set [13] has as its system Bacillus cereus (ATCC 11778). Put plainly: Agar diffusion test, B. cereus. The data set is classed as cell-based. The settings on record: ATCC11778, read-out: Zone of inhibition BC.
The next data set relates to B. subtilis (ATCC 6633). In words: Micro-broth dilution assay. The data set is classed as cell-based. Conditions: Bacillus subtilis, ATCC6633, read-out: MIC BS.
Data set [14] relates to Escherichia coli (ATCC 25922). Put plainly: Agar diffusion test, E. coli. The data set is classed as cell-based. The settings on record: ATCC25922, read-out: Zone of inhibition EC.
The subject of data set [15] is Staphylococcus aureus (ATCC 10145). In words: Micro-broth dilution assay. Conditions: ATCC10145, read-out: MIC SA. The data set is classed as cell-based.
For data set [16], the system named is Bacillus cereus (ATCC 11778). In words: Micro-broth dilution assay. The data set is classed as cell-based. Conditions: ATCC11778, read-out: MIC BC.
Data set [17] can be described thus: DPPH radical scavenging assay.

In general, IC50 refers to the midpoint of a concentration-inhibition curve. What is called zone of inhibition is the size of the clear area around the sample on an inoculated plate. One may read the MIC as the least concentration at which growth counts as inhibited.

Structures are written as SMILES. ≈ marks a conversion by molar mass, not a printed value. Read-outs that look alike come from different tables or passages of the source. Some results are limits rather than exact numbers.

As to `N.N.[Cl][Pt][Cl]` [Cisplatin, reference compound], the “SI A549 (selectivity index)” value in data set [1] amounted to 1.3. Further, the 50% inhibitory concentration (IC50) in data set [1] (MTT, 96 h treatment) was determined as 30.4 ± 5.2 µM; in data set [2] (MTT, 96 h treatment) it was 26.9 ± 4.7 µM; in [4] (MTT, 96 h treatment), 28.3 ± 5.3 µM; in data set [5] (MTT, 96 h treatment) it was 40.9 ± 5.4 µM. Further, the “SI MCF-7 (selectivity index)” value in data set [2] is given as 1.5. In [3], the “morphological changes of treated cancer cells” value is “became rounded and separated from each other, shrank, and underwent nuclear condensation”. Moreover, the “SI U87 (selectivity index)” value in [4] amounted to 1.5.
With `COC(=O)c1cn(C2CC2)c2cc(N3CCN(C(=O)c4c(C)nnn4-c4ccc(Cl)cc4)CC3)c(F)cc2c1=O` [Compound 6c, methyl 7-(4-(1-(4-chlorophenyl)-4-methyl-1H-1,2,3-triazole-5-carbonyl)piperazin-1-yl)-1-cyclopropyl-6-fluoro-4-oxo-1,4-dihydroquinoline-3-carboxylate], the IC50 in [1] (Homo sapiens, A549, 96 h) was 239 ± 7.9 µM; in data set [2] (Homo sapiens, MCF7, 96 h), 61.6 ± 11.1 µM; in [4] (Homo sapiens, U-87 MG, 96 h), 12.3 ± 5.5 µM; in [5] (Homo sapiens, Fibroblast, 96 h), 294 ± 11.4 µM. For the same compound, the “SI A549 (selectivity index)” value in [1] was 1.2. The “SI MCF-7 (selectivity index)” value in data set [2] is recorded as 4.8. For the same compound, the zone of inhibition at 100 µg/disc in [6] is 12.3 ± 0.6 mm; in [11] it was 10.6 ± 1.2 mm; in [13] it was 12.7 ± 0.6 mm; in data set [14], 11.3 ± 0.7 mm. Further, the zone of inhibition at 300 µg/disc in data set [6] came out at 14.6 ± 0.6 mm; in data set [11], 12.3 ± 0.6 mm; in [13] it was 13.7 ± 1.1 mm; in data set [14] it was 13.6 ± 1.2 mm. Besides, the zone of inhibition at 500 µg/disc in [6] was 16.3 ± 0.6 mm; in data set [11], 13.3 ± 0.3 mm; in [13] it was 15.3 ± 0.7 mm; in [14], 14.6 ± 0.3 mm. Also, in data set [7], the “cytotoxic / anti-proliferative activity in words” value is “significant cytotoxic activity against only U-87 and MCF-7 cancer cell lines”. Also, the MIC was more than 500 µg/mL in data set [8]; 500 µg/mL (≈ 885 µM) in data set [12]; more than 500 µg/mL in the data set on B. subtilis (ATCC 6633); more than 500 µg/mL in data set [15]; 500 µg/mL (≈ 885 µM) in data set [16]. Besides, the “IC50 ± SD, ABTS” value in data set [9] turned out to be 35.1 ± 2.0 µg/mL (≈ 62.1 µM). Moreover, the “% inhibition ±SD, ABTS” value worked out at 14.8 ± 0.6% in [9] (5 μg/ml); 33.3 ± 0.8% in data set [9] (10 μg/ml); 42.7 ± 0.4% in [9] (25 μg/ml); 59.8 ± 0.3% in data set [9] (50 μg/ml); 65.7 ± 0.1% in data set [9] (100 μg/ml). For the same compound, the “inhibition zones, range over susceptible strains” value in [10] lay in the range of 13 to 16 mm. Also, the “SI U87 (selectivity index)” value in data set [4] is 23.9. The “IC50 ± SD, DPPH” value in data set [17] came to 43.1 ± 1.8 µg/mL (≈ 76.3 µM). Besides, the “% inhibition ±SD, DPPH” value came to 24.6 ± 1.8% in [17] (10 μg/ml), 31.7 ± 0.3% in data set [17] (25 μg/ml), 52.2 ± 0.2% in data set [17] (50 μg/ml) and 71.4 ± 0.7% in data set [17] (100 μg/ml).
